Data set [1] is described as follows: Phase I 2-way drug interaction study, steady-state plasma pharmacokinetics. Type of data set: in vivo, healthy adults. The procedure, abridged:
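After an overnight fast of ≥8 h and a moderate-fat meal 30 min before dosing, each drug was given once daily in fixed sequence. Plasma was sampled predose daily, then postdose on the final dosing day at 1–24 h, extended to 72 h or 96 h. Noncompartmental ln-transformed AUC0-t, Cmax and Ct were fitted by linear mixed model (period fixed, participant random) for GMR and 90% CI. t1/2 was descriptive.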

The nature of data set [2]: Phase I 2-way drug interaction study, safety and tolerability. Format: in vivo, healthy adults. The settings on record: for overall drug interaction, tolerability and safety finding: administered alone or in combination, healthy adults. The gist of the method: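 Open-label, fixed-sequence study in healthy men and women aged 18–55 years with BMI 18.5–31.0 kg/m2. Each drug was given alone and in combination, with a moderate-fat meal 30 min before dosing. Adverse events were monitored along with clinical laboratory values, vital signs, electrocardiography and physical examination, and summarised descriptively.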

A further data set concerns HIV‐1 subtypes. Particulars: no cross-resistance to currently approved antiretroviral treatments; cited from earlier work.
The conditions of data set [3]: healthy participants administered GSK3640254; cited from earlier work.
[4] abbreviates: dolutegravir 50 mg + GSK3640254 200 mg QD, after Day 7 dose, n = 16.

This is an account of results in PMC8451875 (British Journal of Clinical Pharmacology, 2021).

With `C[C@@H]1CCO[C@H]2Cn3cc(C(=O)NCc4ccc(F)cc4F)c(=O)c(O)c3C(=O)N12` [dolutegravir, reference compound], the “dolutegravir Tmax (median [min, max])” value in data set [1] (dolutegravir 50 mg + GSK3640254 200 mg QD, Day 7, n = 16) is given as 3.0 (1.0, 4.5) h. The “dolutegravir t1/2, geometric mean (SD Ln)” value in data set [1] (setting [4]) is 14.69 (1.13) h; in data set [1] (dolutegravir 50 mg QD alone, after Day 5 dose, n = 16) it was 14.49 (1.13) h. Besides, the “dolutegravir Cmax, geometric mean (SD Ln)” value in data set [1] (dolutegravir 50 mg QD alone, Day 5, steady state, moderate-fat meal, plasma, n = 16) is reported as 4.96 (1.18) μg/mL. In data set [1] (human, plasma, 50 mg), this compound yielded a concentration at 24 h of 1370 ng/mL. Also, the “overall drug interaction, tolerability and safety finding” value in data set [2] was “not associated with drug–drug interactions or major tolerability or safety findings”.
By AUC is commonly meant the area under the concentration-time curve, a measure of exposure. Read a high AUC as high exposure. One may read the Cmax as the highest concentration seen after dosing. The Tmax is the time from dosing to the highest level. Consider `C=C(C)[C@@H]1CC[C@]2(NCCN3CCS(=O)(=O)CC3)CC[C@]3(C)[C@H](CC[C@@H]4[C@@]5(C)CC=C(C6=CC[C@@](CF)(C(=O)O)CC6)C(C)(C)[C@@H]5CC[C@]43C)[C@@H]12` [GSK3640254], for which the “inhibition across HIV‐1 subtypes” value in the data set on HIV‐1 subtypes is recorded as “demonstrated inhibition”. The “most commonly reported adverse event” value in data set [3] is given as “headaches”. Moreover, the “GSK3640254 t1/2, geometric mean (SD Ln)” value in data set [1] (setting [4]) is reported as 23.42 (1.16) h. Also, in data set [1] (human, plasma, 200 mg), the AUC was 26700 ng·h/mL, the highest concentration (Cmax) was determined as 1680 ng/mL, the Tmax amounted to 5 h and the concentration at 24 h came out at 860 ng/mL. Besides, the “contact dermatitis at the electrocardiographic electrode site” value in data set [2] (16 participants per treatment) was determined as 1 event. Besides, the “overall drug interaction, tolerability and safety finding” value in data set [2] is reported as “not associated with drug–drug interactions or major tolerability or safety findings”.
